Our source for the Activity and EC50 values is ChEMBL document CHEMBL1140581, “Structure-activity relationship study of [1,2,3]thiadiazole necroptosis inhibitors” (Bioorg Med Chem Lett, 2007).

Each structure is given as a SMILES string. The source made the active and inactive calls. No cut-off for these calls is given here. Where only a bound is given, the exact number is not on record here.

One may read the EC50 as the midpoint of the concentration-response curve. A lower EC50 goes with greater potency.

The subject of the first assay is L929. The assay is described as follows: Inhibition of TNF-alpha-induced necroptosis in […] assessed as cell viability at 30 uM after 24 hrs by ATP-based assessement method. The class given is functional. Put shortly:
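L929 cells given 10 ng/mL human TNF-α for 24 h with compound at 30 μM. ATP-based viability, normalized to compound-only cells without stimulus (100%). N = 2, standard deviation.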
In the case of `CN1C(=O)N[C@H](Cc2c[nH]c3c(Cl)cccc23)C1=O`, the outcome was Active.

In the case of `C[C@H](NC(=O)c1snnc1C1CC1)c1c(F)cccc1Cl`, the outcome was Active. As to `COc1ccc([C@H]2C3CCc4ccc(OC)cc4C3=NN2C(C)=O)cc1` (stereo not given in full), the outcome was Active.

In another assay the test system is L929. The assay is described as follows: Inhibition of zVAD-induced necroptosis in […] assessed as cell viability at 30 uM after 24 hrs by ATP-based assessement method. It counts as functional. The method in brief: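 L929 cells treated 24 h with 100 μM zVAD.fmk as the necroptotic stimulus, compound at 30 μM. ATP-based viability, normalized to compound-only cells without stimulus (100%). N = 2, standard deviation.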
Regarding `CN1C(=O)N[C@H](Cc2c[nH]c3c(Cl)cccc23)C1=O`, the result was Active. On to `C[C@H](NC(=O)c1snnc1C1CC1)c1c(F)cccc1Cl`, for which the outcome was inactive.

Take `COc1ccc([C@H]2C3CCc4ccc(OC)cc4C3=NN2C(C)=O)cc1` (stereo not given in full): the outcome was inactive.

Another assay concerns Jurkat. Description: Inhibition of TNF-alpha-induced necroptosis in FADD-deficient human Jurkat T cells after 24 hrs. The class given is functional, cell-based. Put shortly:
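FADD-deficient human Jurkat T cells at 5×10^5 cells/mL, 24 h at 37 °C, 5% CO2, with 10 ng/mL human TNF-α plus compound at eleven concentrations (0.030–100 μM), each in duplicate. DMSO stocks diluted in DMSO; final DMSO 0.5%. Viability by luminescent ATP assay (CellTiter-Glo), expressed as signal with TNF-α plus compound over signal with compound alone. EC50 from the dose series.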
In turn, `O=C(NCc1c(F)cccc1F)c1snnc1C1CC1` registered an EC50 of 1.5 µM. The same measure, in the same setting: the value for `Cc1nc(-c2ccc(Cl)cc2)sc1C(=O)NCc1c(F)cccc1Cl` was over 100 µM; that for `Cc1nnsc1C(=O)N(C)Cc1c(F)cccc1Cl` was 11 µM; that for `O=C(NCc1c(F)cccc1C(F)(F)F)c1snnc1C1CC1` was over 100 µM.

In turn, `O=C(NCc1c(F)cccc1Cl)c1snnc1C1CCCCC1` gave an EC50 of 6 µM. `Cc1c(Br)csc1C(=O)NCc1c(F)cccc1Cl` registered an EC50 of 1.3 µM.

`O=C(NCc1c(F)cccc1Cl)c1snnc1-c1ccccc1` gave an EC50 of over 100 µM. Still for that read-out and setting: for `C[C@@H](NC(=O)c1snnc1C1CC1)c1c(F)cccc1Cl` the value was over 100 µM; for `CCOc1ccsc1C(=O)NCc1c(F)cccc1Cl`, over 100 µM; for `Cc1c(C#N)csc1C(=O)NCc1c(F)cccc1Cl`, 1.2 µM.

Take `Cc1ccoc1C(=O)NCc1c(F)cccc1Cl`: the response was half-maximal at 13 µM (EC50). Still for that read-out and setting: the value for `CC(C)(NC(=O)c1snnc1C1CC1)c1c(F)cccc1Cl` was over 100 µM; that for `O=C(NCc1c(F)cccc1Cl)c1cccs1` was 9.4 µM. `O=C(NCc1c(F)ccc(Cl)c1F)c1snnc1C1CC1` yielded an EC50 of 0.18 µM.

Turning to `O=C(NCc1c(F)cccc1Cl)c1snnc1C1CC1`, the half-maximal effective concentration (EC50) stood at 0.5 µM. As to `CCCc1nnsc1C(=O)NCc1c(F)cccc1Cl`, the concentration giving a half-maximal response (EC50) is 4.1 µM. This EC50 is about 8.2-fold higher than that of the compound before. For `CCCCC(NC(=O)c1snnc1C1CC1)c1c(F)cccc1Cl` (stereo not given), the concentration for a half-maximal effect (EC50) is over 100 µM. `O=C(NCc1ccccc1F)c1snnc1C1CC1` gave an EC50 of 1.5 µM. Same read-out and setting: for `O=C(Nc1c(F)cccc1F)c1snnc1C1CC1` the value was over 100 µM. With `Cc1ccsc1C(=O)NC(C)c1c(F)cccc1Cl` (stereo not given), the EC50 turned out to be 3.9 µM. As for `CC(C)(C)c1nnsc1C(=O)NCc1c(F)cccc1Cl`, the EC50 turned out to be 18 µM.

As to `O=C(NC(=O)c1c(F)cccc1Cl)c1snnc1C1CC1`, the EC50 is over 100 µM. `O=C(NCc1c(F)ccc(F)c1Cl)c1snnc1C1CC1` returned an EC50 of 0.52 µM. That is a sub-micromolar value. The compound `CC(NC(=O)c1snnc1C1CC1)c1c(F)cccc1Cl` (stereo not given) had a concentration giving a half-maximal response (EC50) of 0.4 µM. On the same count and under the same terms, the value for `Cc1ccsc1C(=O)NCc1c(F)cccc1Cl` was 7 µM; that for `CC(C)c1nnsc1C(=O)NCc1c(F)cccc1Cl` was 0.58 µM. The compound `Cc1csc(C(=O)NCc2c(F)cccc2Cl)c1Cl` showed a 50% effective concentration (EC50) of 3.9 µM. Compound `O=C(NCc1c(F)cccc1Cl)c1snnc1C1CCCC1` displayed a 50% effective concentration (EC50) of 1.9 µM. In turn, `O=C(NCc1ccccn1)c1snnc1C1CC1` had an EC50 of 40 µM. On to `N#Cc1cccc(Cl)c1CNC(=O)c1snnc1C1CC1`, for which the concentration giving a half-maximal response (EC50) was over 100 µM. Same read-out and setting: the value for `COc1ccccc1CNC(=O)c1snnc1C` was over 100 µM; that for `O=C(NCc1c(F)cccc1Cl)c1sccc1C1CC1` was 5.1 µM; that for `O=C(NCc1ncccc1F)c1snnc1C1CC1` was 9.6 µM. For `Cc1nc(C)c(C(=O)NCc2c(F)cccc2Cl)s1`, the EC50 was over 100 µM. On to `C[C@H](NC(=O)c1snnc1C1CC1)c1c(F)cccc1Cl`, for which the EC50 came out at 0.28 µM. `Cc1nnccc1C(=O)NCc1c(F)cccc1Cl` registered an EC50 of over 100 µM. In turn, `Fc1cccc(Cl)c1CNCc1snnc1C1CC1` gave a concentration for a half-maximal effect (EC50) of over 100 µM. Still for that read-out and setting: for `O=C(NCCc1c(F)cccc1Cl)c1snnc1C1CC1` the value was 27 µM; for `Cc1c(S(=O)(=O)c2ccc(Cl)cc2)csc1C(=O)NCc1c(F)cccc1Cl`, over 100 µM; for `O=C(NCc1cccc2ccccc12)c1snnc1C1CC1`, over 100 µM. As to `Cc1ncoc1C(=O)NCc1c(F)cccc1Cl`, the 50% effective concentration (EC50) was over 100 µM.

With `O=C(NCc1c(Cl)cccc1Oc1ccccc1)c1snnc1C1CC1`, the EC50 is over 100 µM. Same read-out and setting: for `Cc1ccccc1CNC(=O)c1snnc1C` the value was 27 µM. `Cc1ncsc1C(=O)NCc1c(F)cccc1Cl` displayed an EC50 of 20 µM. Regarding `Cc1csc(C(=O)NCc2c(F)cccc2Cl)c1`, a half-maximal response (EC50) required 3.7 µM. Still for that read-out and setting: for `Cc1ccc(C(=O)NCc2c(F)cccc2Cl)s1` the value was 3.9 µM; for `O=C(NCc1c(F)cccc1Cl)c1snnc1C1CCC1`, 0.6 µM; for `Cc1nnsc1C(=O)NCc1c(F)cccc1F`, 3.5 µM. Compound `Cc1nnsc1C(=O)NCc1c(F)cccc1Cl` displayed an EC50 of 1 µM.

In the case of `O=C(NCc1c(F)cccc1Cl)c1sccc1Cl`, the EC50 worked out at 9.6 µM. Still for that read-out and setting: the value for `O=C(NC(c1ccccc1)c1c(F)cccc1Cl)c1snnc1C1CC1` (stereo not given) was over 100 µM; that for `CN(Cc1c(F)cccc1Cl)C(=O)c1snnc1C1CC1` was 16 µM; that for `O=C(NCc1c(Cl)cccc1Cl)c1snnc1C1CC1` was 6 µM. `Cc1cccc(Cl)c1CNC(=O)c1snnc1C1CC1` had an EC50 of 10 µM.

The next assay concerns Jurkat. Description: Inhibition of TNF-alpha-induced necroptosis in FADD-deficient human Jurkat T cells assessed as cell viability at 30 uM after 24 hrs by ATP-based assessement method. It counts as functional. The method in brief: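 FADD-deficient Jurkat cells exposed 24 h to 10 ng/mL human TNF-α with compound at 30 μM. Viability by ATP-based luminescence, normalized to cells given compound without the necroptotic stimulus (set as 100%). N = 2, standard deviation.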
Turning to `CN1C(=O)N[C@H](Cc2c[nH]c3c(Cl)cccc23)C1=O`, the result was Active. Same read-out and setting: the value for `C[C@H](NC(=O)c1snnc1C1CC1)c1c(F)cccc1Cl` was “Active”; that for `COc1ccc([C@H]2C3CCc4ccc(OC)cc4C3=NN2C(C)=O)cc1` (stereo not given in full) was “Active”.

A further assay has as its system Fibroblast. The assay is described as follows: Inhibition of TNFalpha and zVAD-induced necroptosis in SV40-transformed mouse adult lung fibroblasts assessed as cell viability at 30 uM after 24 hrs by ATP-based assessement method. It counts as functional. Put shortly: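 SV40-transformed mouse adult lung fibroblasts stimulated 24 h with 10 ng/mL human TNF-α plus 100 μM zVAD.fmk, compound at 30 μM. ATP-based viability, normalized to compound-treated cells without stimulus (100%). N = 2, standard deviation.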
`CN1C(=O)N[C@H](Cc2c[nH]c3c(Cl)cccc23)C1=O`: the outcome was Active.

As to `C[C@H](NC(=O)c1snnc1C1CC1)c1c(F)cccc1Cl`, the result was Active.
